Source: ChEMBL document CHEMBL1255245, “Relative replication capacity and selective advantage profiles of protease inhibitor-resistant hepatitis C virus (HCV) NS3 protease mutants in the HCV genotype 1b replicon system” (Antimicrob Agents Chemother, 2008)

Legend:
Hepatitis C virus [1] = test: Selectivity ratio of EC50 for Hepatitis C virus genotype 1b N expressing NS3 V36M mutant infected in human HuH7 cells to EC50 for Hepatitis C virus genotype 1b N expressing wild type NS3 infected in human HuH7 cells; type: functional, Hepacivirus hominis, genotype 1b strain N, Huh-7
How it was run: (§1)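 Change in resistance: mutant replicon EC50 divided by wild-type 1b N replicon EC50 for the same drug. Both EC50s come from 4-day transient-replication assays in electroporated Huh7 cells with a firefly luciferase read-out, fitted from triplicate-well means. Mean of at least three experiments.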

Hepatitis C virus [2] = test: Selectivity ratio of EC50 for Hepatitis C virus genotype 1b N expressing NS3 T54A mutant infected in human HuH7 cells to EC50 for Hepatitis C virus genotype 1b N expressing wild type NS3 infected in human HuH7 cells; type: functional, Hepacivirus hominis, genotype 1b strain N, Huh-7; how it was run: as §1
Hepatitis C virus [3] = test: Selectivity ratio of EC50 for Hepatitis C virus genotype 1b N expressing NS3 V170A mutant infected in human HuH7 cells to EC50 for Hepatitis C virus genotype 1b N expressing wild type NS3 infected in human HuH7 cells; type: functional, Hepacivirus hominis, genotype 1b strain N, Huh-7; how it was run: as §1
Hepatitis C virus [4] = test: Selectivity ratio of EC50 for Hepatitis C virus genotype 1b N expressing NS3 V170A mutant infected in human HuH7 cells to EC50 for Hepatitis C virus genotype 1b N expressing wild type NS3 infected in human HuH7 cells at 100 nM; type: functional, Hepacivirus hominis, genotype 1b strain N, Huh-7
Hepatitis C virus [5] = test: Selectivity ratio of EC50 for Hepatitis C virus genotype 1b N expressing NS3 D168A mutant infected in human HuH7 cells to EC50 for Hepatitis C virus genotype 1b N expressing wild type NS3 infected in human HuH7 cells; type: functional, Hepacivirus hominis, genotype 1b strain N, Huh-7; how it was run: as §1
Hepatitis C virus [6] = test: Selectivity ratio of EC50 for Hepatitis C virus genotype 1b N expressing NS3 A156V mutant infected in human HuH7 cells to EC50 for Hepatitis C virus genotype 1b N expressing wild type NS3 infected in human HuH7 cells; type: functional, Hepacivirus hominis, genotype 1b strain N, Huh-7; how it was run: as §1
Hepatitis C virus [7] = test: Selectivity ratio of EC50 for Hepatitis C virus genotype 1b N expressing NS3 D168V mutant infected in human HuH7 cells to EC50 for Hepatitis C virus genotype 1b N expressing wild type NS3 infected in human HuH7 cells at 100 nM; type: functional, Hepacivirus hominis, genotype 1b strain N, Huh-7
Hepatitis C virus [8] = test: Selectivity ratio of EC50 for Hepatitis C virus genotype 1b N expressing NS3 R155K mutant infected in human HuH7 cells to EC50 for Hepatitis C virus genotype 1b N expressing wild type NS3 infected in human HuH7 cells at 10 nM; type: functional, Hepacivirus hominis, genotype 1b strain N, Huh-7
Hepatitis C virus [9] = test: Selectivity ratio of EC50 for Hepatitis C virus genotype 1b N expressing NS3 A156T mutant infected in human HuH7 cells to EC50 for Hepatitis C virus genotype 1b N expressing wild type NS3 infected in human HuH7 cells; type: functional, Hepacivirus hominis, genotype 1b strain N, Huh-7; how it was run: as §1
Hepatitis C virus [10] = test: Selectivity ratio of EC50 for Hepatitis C virus genotype 1b N expressing NS3 V36M/R155K double mutant infected in human HuH7 cells to EC50 for Hepatitis C virus genotype 1b N expressing wild type NS3 infected in human HuH7 cells; type: functional, Hepacivirus hominis, genotype 1b strain N, Huh-7; how it was run: as §1
Hepatitis C virus [11] = test: Selectivity ratio of EC50 for Hepatitis C virus genotype 1b N expressing NS3 V170A mutant infected in human HuH7 cells to EC50 for Hepatitis C virus genotype 1b N expressing wild type NS3 infected in human HuH7 cells at 10 nM; type: functional, Hepacivirus hominis, genotype 1b strain N, Huh-7
Hepatitis C virus [12] = test: Selectivity ratio of EC50 for Hepatitis C virus genotype 1b N expressing NS3 R155K mutant infected in human HuH7 cells to EC50 for Hepatitis C virus genotype 1b N expressing wild type NS3 infected in human HuH7 cells at 100 nM; type: functional, Hepacivirus hominis, genotype 1b strain N, Huh-7
Hepatitis C virus [13] = test: Selectivity ratio of EC50 for Hepatitis C virus genotype 1b N expressing NS3 A156T mutant infected in human HuH7 cells to EC50 for Hepatitis C virus genotype 1b N expressing wild type NS3 infected in human HuH7 cells at 100 nM; type: functional, Hepacivirus hominis, genotype 1b strain N, Huh-7
Hepatitis C virus [14] = test: Selectivity ratio of EC50 for Hepatitis C virus genotype 1b N expressing NS3 D168V mutant infected in human HuH7 cells to EC50 for Hepatitis C virus genotype 1b N expressing wild type NS3 infected in human HuH7 cells at 10 nM; type: functional, Hepacivirus hominis, genotype 1b strain N, Huh-7
Hepatitis C virus [15] = test: Selectivity ratio of EC50 for Hepatitis C virus genotype 1b N expressing NS3 R155Q mutant infected in human HuH7 cells to EC50 for Hepatitis C virus genotype 1b N expressing wild type NS3 infected in human HuH7 cells; type: functional, Hepacivirus hominis, genotype 1b strain N, Huh-7; how it was run: as §1
Hepatitis C virus [16] = test: Selectivity ratio of EC50 for Hepatitis C virus genotype 1b N expressing NS3 R155Q mutant infected in human HuH7 cells to EC50 for Hepatitis C virus genotype 1b N expressing wild type NS3 infected in human HuH7 cells at 100 nM; type: functional, Hepacivirus hominis, genotype 1b strain N, Huh-7
Hepatitis C virus [17] = test: Selectivity ratio of EC50 for Hepatitis C virus genotype 1b N expressing NS3 R155Q mutant infected in human HuH7 cells to EC50 for Hepatitis C virus genotype 1b N expressing wild type NS3 infected in human HuH7 cells at 10 nM; type: functional, Hepacivirus hominis, genotype 1b strain N, Huh-7
Hepatitis C virus [18] = test: Selectivity ratio of EC50 for Hepatitis C virus genotype 1b N expressing NS3 A156T mutant infected in human HuH7 cells to EC50 for Hepatitis C virus genotype 1b N expressing wild type NS3 infected in human HuH7 cells at 10 nM; type: functional, Hepacivirus hominis, genotype 1b strain N, Huh-7
Hepatitis C virus [19] = test: Antiviral activity against wild-type Hepatitis C virus genotype 1b N infected in human Huh7 cells; type: functional, organism-based, Hepacivirus hominis; details: genotype 1b strain N, Huh-7
How it was run: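 Transient replication: firefly-luciferase replicon RNA (genotype 1b N strain) transcribed in vitro and electroporated into Huh7 cells, plated in DMEM with 10% FBS. Luciferase read at 4 h to gauge transfection/translation. Drug dilutions added to a second plate set, incubated 4 days at 37°C, then luciferase measured. Triplicate samples per experiment; EC50 fitted from means; at least three experiments.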

Hepatitis C virus [20] = test: Selectivity ratio of EC50 for Hepatitis C virus genotype 1b N expressing NS3 R155K mutant infected in human HuH7 cells to EC50 for Hepatitis C virus genotype 1b N expressing wild type NS3 infected in human HuH7 cells; type: functional, Hepacivirus hominis, genotype 1b strain N, Huh-7; how it was run: as §1
Hepatitis C virus [21] = test: Selectivity ratio of EC50 for Hepatitis C virus genotype 1b N expressing NS3 D168V mutant infected in human HuH7 cells to EC50 for Hepatitis C virus genotype 1b N expressing wild type NS3 infected in human HuH7 cells; type: functional, Hepacivirus hominis, genotype 1b strain N, Huh-7; how it was run: as §1
Hepatitis C virus [22] = test: Selectivity ratio of EC50 for Hepatitis C virus genotype 1b N expressing NS3 A156S mutant infected in human HuH7 cells to EC50 for Hepatitis C virus genotype 1b N expressing wild type NS3 infected in human HuH7 cells; type: functional, Hepacivirus hominis, genotype 1b strain N, Huh-7; how it was run: as §1
Hepatitis C virus [23] = test: Selectivity ratio of EC50 for Hepatitis C virus genotype 1b N expressing NS3 R155K mutant infected in human HuH7 cells to EC50 for Hepatitis C virus genotype 1b N expressing wild type NS3 infected in human HuH7 cells at >10 nM; type: functional, Hepacivirus hominis, genotype 1b strain N, Huh-7

Compound | Ratio EC50 (Hepatitis C virus [1]) | Ratio EC50 (Hepatitis C virus [2]) | Ratio EC50 (Hepatitis C virus [3]) | Ratio EC50 (Hepatitis C virus [5]) | Ratio EC50 (Hepatitis C virus [6]) | Ratio EC50 (Hepatitis C virus [9]) | Ratio EC50 (Hepatitis C virus [10]) | Ratio EC50 (Hepatitis C virus [15]) | EC50 (Hepatitis C virus [19]) [nM] | Ratio EC50 (Hepatitis C virus [20]) | Ratio EC50 (Hepatitis C virus [21]) | Ratio EC50 (Hepatitis C virus [22]) | further results
COc1ccc2c(O[C@@H]3C[C@H]4C(=O)N[C@]5(C(=O)O)C[C@H]5/C=C\CCCCC[C@H](NC(=O)OC5CCCC5)C(=O)N4C3)cc(-c3csc(NC(C)C)n3)nc2c1 [CILUPREVIR] | 0.8 | 0.6 | 1.5 | 63.3 | 445 | 366.6 | 139.9 | 29.6 | 1.5 | 147.5 | 193.6 | 28 | Ratio EC50 (Hepatitis C virus [4]): 660; Ratio EC50 (Hepatitis C virus [7]): 660; Ratio EC50 (Hepatitis C virus [8]): 7; Ratio EC50 (Hepatitis C virus [11]): 7; Ratio EC50 (Hepatitis C virus [12]): 660; Ratio EC50 (Hepatitis C virus [13]): 660; Ratio EC50 (Hepatitis C virus [14]): 7; Ratio EC50 (Hepatitis C virus [16]): 660; Ratio EC50 (Hepatitis C virus [17]): 7; Ratio EC50 (Hepatitis C virus [18]): 7
CC(C)(C)OC(=O)N[C@H]1CCCCC/C=C\[C@@H]2C[C@@]2(C(=O)NS(=O)(=O)C2CC2)NC(=O)[C@@H]2C[C@@H](OC(=O)N3Cc4cccc(F)c4C3)CN2C1=O [DANOPREVIR] | 0.7 | 0.9 | 1.2 | 14 | 7.1 | 96 | 55.7 | 6.1 | 0.3 | 89.3 | 14.9 | 40 | Ratio EC50 (Hepatitis C virus [23]): 33
CCC[C@H](NC(=O)[C@@H]1[C@H]2CCC[C@H]2CN1C(=O)[C@@H](NC(=O)[C@@H](NC(=O)c1cnccn1)C1CCCCC1)C(C)(C)C)C(=O)C(=O)NC1CC1 [TELAPREVIR] | 0.7 | 6.7 |  | 0.1 | 63.1 | 96.3 | 3.3 | 1.3 | 320 | 5.4 | 0.2 | 19 | 
